Active and inactive are the calls of the source. The calls are words filed in the database; no cut-off is given here.
What was measured:
[1] = target: Protein kinase C delta type (Homo sapiens) (UniProt Q05655); experiment: Inhibition of PKCdelta in human Caco-2 cells assessed as ratio of phosphorylated PKCdelta at Ser664 residue to total PKCdelta level at 1 ug/ml preincubated for 15 mins with PKCalpha inhibitor, Go6976 followed by compound addition and measured after 48 hrs by Western blot analysis (reference value: 0.94); type: cell-based; conditions: dose 1.0 µg/ml
Sequence of Protein kinase C delta type (Homo sapiens) (Q05655 whole entry, looked up): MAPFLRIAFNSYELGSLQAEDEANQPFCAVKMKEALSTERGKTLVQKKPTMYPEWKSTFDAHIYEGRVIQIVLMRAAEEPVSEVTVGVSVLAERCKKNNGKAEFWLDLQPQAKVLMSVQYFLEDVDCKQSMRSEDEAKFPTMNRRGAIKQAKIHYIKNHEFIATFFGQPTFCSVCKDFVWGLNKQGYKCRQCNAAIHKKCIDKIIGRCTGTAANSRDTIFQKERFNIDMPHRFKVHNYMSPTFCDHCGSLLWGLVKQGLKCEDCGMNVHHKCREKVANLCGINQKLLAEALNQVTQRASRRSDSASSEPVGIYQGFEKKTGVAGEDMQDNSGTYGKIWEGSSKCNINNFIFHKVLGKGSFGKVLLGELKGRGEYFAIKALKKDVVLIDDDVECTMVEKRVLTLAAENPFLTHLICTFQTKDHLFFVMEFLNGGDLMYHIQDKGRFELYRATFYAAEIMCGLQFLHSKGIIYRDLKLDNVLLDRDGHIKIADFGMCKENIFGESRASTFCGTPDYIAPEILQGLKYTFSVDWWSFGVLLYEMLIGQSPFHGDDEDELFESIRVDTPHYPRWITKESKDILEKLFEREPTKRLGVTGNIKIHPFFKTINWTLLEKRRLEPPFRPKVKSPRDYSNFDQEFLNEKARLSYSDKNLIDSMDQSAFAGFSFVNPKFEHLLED
Procedure, shortened: (§1)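 Caco-2 cells were given 0.2 µM Gö6976 for 15 min, then compound at 1 µg/mL for 48 h. Lysates (30 µg protein) were blotted for pSer664-PKCδ and total PKCδ with actin loading control, and the pSer664/total PKCδ ratio was quantified. Data are from one experiment.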

Caco-2 [2] = experiment: Cytostatic activity against human Caco-2 cells assessed as inhibition of cell growth at 0.5 ug/ml incubated for 48 hrs by MTS assay relative to control; type: functional
Procedure, shortened: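 Caco-2 cells were seeded at 40 000/well 48 h before dosing. Compound was diluted from a 10 mg/mL DMSO stock into medium (0.125, 0.5 or 1 µg/mL final; DMSO ≤0.01%) and added in triplicate for 48 h. Viability was read by MTS absorbance at 490 nm and expressed relative to the DMSO control.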

[3] = target: Protein kinase C delta type (Homo sapiens) (UniProt Q05655); experiment: Inhibition of PKCdelta in human Caco-2 cells assessed as reduction in protein phosphorylation at Ser664 residue at 1 ug/ml incubated for 48 hrs by Western blot analysis; type: cell-based; conditions: dose 1.0 µg/ml
[4] = target: T1, Protein kinase C zeta type (Homo sapiens) (UniProt Q05513); experiment: Activation of PKCzeta in human Caco-2 cells assessed as increase in phosphorylation at Thr410 residue at 1 ug/ml measured after 48 hrs by Western blot analysis; type: cell-based; conditions: filed as activator, dose 1.0 µg/ml
T1 sequence (whole entry): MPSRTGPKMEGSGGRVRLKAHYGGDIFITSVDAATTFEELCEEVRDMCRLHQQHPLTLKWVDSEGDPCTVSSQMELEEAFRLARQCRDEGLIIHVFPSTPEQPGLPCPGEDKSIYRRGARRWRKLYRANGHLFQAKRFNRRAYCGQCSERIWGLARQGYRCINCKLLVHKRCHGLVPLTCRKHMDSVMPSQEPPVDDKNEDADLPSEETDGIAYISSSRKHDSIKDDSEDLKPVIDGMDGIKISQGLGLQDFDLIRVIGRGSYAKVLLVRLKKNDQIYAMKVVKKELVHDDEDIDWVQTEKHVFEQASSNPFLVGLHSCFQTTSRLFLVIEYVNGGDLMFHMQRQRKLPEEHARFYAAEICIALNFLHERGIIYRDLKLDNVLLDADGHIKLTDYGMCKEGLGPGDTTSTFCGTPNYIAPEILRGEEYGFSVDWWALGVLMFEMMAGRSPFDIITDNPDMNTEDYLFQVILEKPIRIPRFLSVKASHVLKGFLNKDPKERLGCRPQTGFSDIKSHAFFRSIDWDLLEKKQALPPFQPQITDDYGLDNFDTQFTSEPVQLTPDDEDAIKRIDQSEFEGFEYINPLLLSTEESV
Procedure, shortened: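 Caco-2 cells (0.25 × 10^6/well) were pretreated or not with 2.5 µM CRT0066854 for 30 min, then treated at 1 µg/mL for 48 h. Lysis buffer was pH 7.4 Tris/NaCl/0.1% Triton/EDTA with protease and phosphatase inhibitors. 30 µg protein was run on 4–15% SDS-PAGE, blotted and probed overnight at 4°C for pThr410-PKCζ and total PKCζ, with HRP/ECL detection.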

[5] = target: Protein kinase C delta type (Homo sapiens) (UniProt Q05655); experiment: Inhibition of PKCdelta in human Caco-2 cells assessed as reduction in protein phosphorylation at Ser664 residue at 1 ug/ml preincubated for 15 mins with PKCalpha inhibitor, Go6976 followed by compound addition and measured after 48 hrs by Western blot analysis; type: cell-based; conditions: dose 1.0 µg/ml; procedure, shortened: as §1
Caco-2 [6] = experiment: Induction of morphological changes in human Caco-2 cells assessed as effect on cellular aggregation at 1 ug/ml preincubated for 30 mins with CRT0066854 hydrochloride followed by compound addition and measured after 48 hrs by Hoechst 3342 and phalloidin staining based confocal microscopic analysis; type: functional, cell-based; conditions: dose 1.0 µg/ml
Procedure, shortened: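 CRT0066854 hydrochloride (2.5 µM) was added to Caco-2 cells 30 min before compound at 1 µg/mL. After 48 h, nuclei and actin cytoskeleton were labelled and confocal views taken with a 20X objective; duplicates from one experiment.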

[7] = target: T1, Protein kinase C zeta type (Homo sapiens); experiment: Activation of PKCzeta in human Caco-2 cells assessed as increase in colocalization of PKCzeta and actin in peripheral to cell aggregates at 1 ug/ml measured after 48 hrs by immunostaining analysis; type: cell-based; conditions: filed as activator, dose 1.0 µg/ml
Procedure, shortened: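 Caco-2 cells were seeded at 40 000/well and treated for 48 h as in the viability assay. They were fixed in 3.7% PFA for 20 min and permeabilised in HBSS/0.5% Triton X100/1% BSA. Anti-PKCζ (1/50) or anti-PKCα (1/200) was applied overnight at 4°C, then Alexa 488 secondary for 45 min. Phalloidin and Hoechst counterstained the cells before confocal imaging; PKCα signal was quantified by immunofluorescence.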

C=C(C)[C@]12C[C@@H](C)[C@@]34O[C@](/C=C/C=C/CCCCCCCCC)(O[C@@H]1[C@@H]3[C@@H]1O[C@]1(CO)[C@@H](O)[C@]1(O)C(=O)C(C)=C[C@H]14)O2
Ratio [1]: 0.68 | inhibition at 0.5 µg/mL (Caco-2 [2]): 20% | inhibition [3]: Active | Activity [4]: Active | inhibition [5]: Active

C=C(C)[C@]12C[C@@H](C)[C@@]34O[C@](/C=C/[C@@H]5O[C@H]5CCCCCCCCC)(O[C@@H]1[C@@H]3[C@@H]1O[C@]1(CO)[C@@H](O)[C@]1(O)C(=O)C(C)=C[C@H]14)O2
Activity (Caco-2 [6]): inactive | Activity [7]: Active
